From ChEMBL document CHEMBL4477216, “Discovery and Optimization of Small Molecule Splicing Modifiers of Survival Motor Neuron 2 as a Treatment for Spinal Muscular Atrophy” (J Med Chem, 2016)

Columns and labels:
Homo sapiens [1] = species on record: Homo sapiens; experiment: Inhibition of mRNA splicing of human SMN2 exon 7 transfected in HEK293H cells assessed as compound concentration required to increase full-length SMN2 mRNA level by 1.5 times after 24 hrs by RT-qPCR analysis relative to GAPDH; type: cell-based
Method in brief: (§1)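 HEK293H cells stably carrying the SMN2 minigene (exon 6 to 5' exon 8 fused to firefly luciferase) were plated and held for 6 h, then treated 24 h in duplicate at varying concentrations (0.5% DMSO). Full-length minigene mRNA and GAPDH were quantified by TaqMan RT-qPCR using actual PCR efficiencies. Results were normalized to GAPDH and DMSO and expressed as fold change versus DMSO.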

Homo sapiens [2] = species on record: Homo sapiens; experiment: Inhibition of mRNA splicing of SMN2 exon 7 in GM03813 fibroblasts derived from SMA patient assessed as compound concentration required to increase SMN protein level by 1.5 times after 24 hrs by HTRF assay
Homo sapiens [3] = species on record: Homo sapiens; experiment: Inhibition of mRNA splicing of SMN2 exon 7 in GM03813 fibroblasts derived from SMA patient assessed as maximum fold increase of SMN protein level by 1.5 times after 24 hrs by HTRF assay relative to control
[4] = Ratio of drug level in brain to plasma of Sprague-Dawley rat at 10 mg/kg, po measured at 6 hrs; type: ADME, organism-based; conditions: brain and plasma, read-out: BPR
Method in brief: (§2)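 Male Sprague-Dawley rats got a single oral 10 mg/kg dose as a suspension in 0.5% hydroxypropyl methylcellulose with 0.1% Tween-80. Plasma was sampled at several time points up to 6 h post dose to give AUC0-6h. Total brain concentration was taken at 6 h to give the brain/plasma ratio.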

[5] = AUC (0 to 6 hrs) in Sprague-Dawley rat at 10 mg/kg, po; type: ADME, organism-based; parameters: dose 10 mg/kg, time < 6 hr, route oral; conditions: in vivo; method in brief: as §2
Homo sapiens [6] = species on record: Homo sapiens; experiment: Inhibition of mRNA splicing of human SMN2 exon 7 transfected in HEK293H cells assessed as maximum fold of increase in full-length SMN2 mRNA level after 24 hrs by RT-qPCR analysis relative to control; type: cell-based; method in brief: as §1
Homo sapiens [7] = species on record: Homo sapiens; experiment: Inhibition of mRNA splicing of human SMN2 exon 7 transfected in HEK293H cells assessed as compound concentration required to increase full-length SMN2 mRNA level by 1.5 times after 24 hrs by RT-qPCR analysis; type: cell-based; method in brief: as §1
Homo sapiens [8] = species on record: Homo sapiens; experiment: Inhibition of mRNA splicing of human SMN2 exon 7 transfected in HEK293H cells assessed as maximum fold of increase in full-length SMN2 mRNA level after 24 hrs by RT-qPCR analysis relative to GAPDH; type: cell-based; method in brief: as §1
[9] = Protein binding in human plasma; type: ADME, cell-free; conditions: read-out: PPB (converted)
[10] = Efflux ratio of apparent permeability from basolateral to apical over apical to basolateral side in human Caco2 cells; type: ADME, cell-based; conditions: Caco-2
Method in brief: (§3)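 Bidirectional permeability was measured across a Caco-2 cell monolayer. Papp was reported, and efflux was expressed as the B-A/A-B ratio.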

[11] = Apparent permeability in human Caco2 cells; type: ADME, cell-based; conditions: Caco-2; method in brief: as §3

SMILES | EC1.5 (Homo sapiens [1]) | EC1.5 (Homo sapiens [2]) | also measured
COc1ccc(-c2cc(=O)n3cc(N4CCNCC4)ccc3n2)cc1OC | 120 nM | 830 nM | fold change (FC) (Homo sapiens [3]): 1.6
Cc1cn2cc(-c3cc4ccc(N5CCNCC5)cc4oc3=O)nc2c(C)n1 | 2 nM | 15 nM | Kp at 6 h [4]: 6.5; AUC(0-t) at 6 h [5]: 340 ng·h/mL
CCc1ccc2nc(-c3cc4ccc(N5CCNCC5)cc4oc3=O)cn2c1 | 2700 nM | > 10000 nM | 
COc1ccc(-c2cc3ccc(N4CCNCC4)cc3c(=O)[nH]2)cc1OC | 1400 nM | > 10000 nM | fold change (FC) (Homo sapiens [3]): 1.2
Cc1cn2cc(-c3cc4ccc(N5CCC(N(C)C)CC5)cc4oc3=O)nc2c(C)n1 | 11 nM | 61 nM | 
O=c1oc2cc(N3CCNCC3)ccc2cc1-c1cn2ccsc2n1 | 110 nM | 360 nM | fold change (FC) (Homo sapiens [3]): 1.5
CCN1CCN(c2ccc3cc(-c4cn5cc(C)nc(C)c5n4)c(=O)oc3c2)CC1 | 10 nM | 62 nM | 
O=c1oc2cc(N3CCCCC3)ccc2cc1-c1nc2ccccc2o1 | > 32000 nM |  | fold change (FC) (Homo sapiens [6]): 1; EC1.5 (Homo sapiens [7]): > 32 µM; fold change (FC) (Homo sapiens [8]): 1
Cc1cn2cc(-c3cc4ccc(N5CCN(CCCF)[C@@H](C)C5)cc4oc3=O)nc2c(C)n1 | 19 nM | 60 nM | 
COc1ccc(-c2cnc3cc(N4CCNCC4)ccn3c2=O)cc1OC | 3200 nM | > 10000 nM | fold change (FC) (Homo sapiens [3]): 1
Cc1cn2nc(-c3cc4ccc(C5CCN(C)CC5)cc4oc3=O)cc2c(C)n1 | > 10000 nM | > 10000 nM | 
Cc1cn2nc(-c3cc(=O)n4cc(C5CCN(C)CC5)ccc4n3)cc2c(C)n1 | 53 nM | 210 nM | 
Cc1cn2nc(-c3cc(=O)n4cc(N5CCNCC5)ccc4n3)cc2c(C)n1 | 6 nM | 31 nM | fraction unbound [9]: 0.3; efflux ratio [10]: 2.8; Kp at 6 h [4]: < 0.1; Papp [11]: 14 ×10⁻⁶ cm/s; AUC(0-t) at 6 h [5]: 380 ng·h/mL
Cc1cn2nc(-c3cc(=O)n4cc(N5CCN(C6CC6)CC5)ccc4n3)cc2c(C)n1 | 380 nM | 690 nM | 
Cc1cn2cc(-c3cc4ccc(CCCN(C)C)cc4oc3=O)nc2c(C)n1 | 58 nM | 220 nM | 
Cc1cn2cc(-c3cc4ccc(N5CCN(C)[C@@H](C)C5)cc4oc3=O)nc2c(C)n1 |  | 63 nM | Kp at 6 h [4]: 19; AUC(0-t) at 6 h [5]: 260 ng·h/mL
Cc1cn2cc(-c3cc4ccc(N5CCNCC5)cc4c(=O)o3)nc2c(C)n1 | 8 nM | 39 nM | fraction unbound [9]: 0.1; efflux ratio [10]: 2.6; Kp at 6 h [4]: 0.6; Papp [11]: 4.4 ×10⁻⁶ cm/s; AUC(0-t) at 6 h [5]: 280 ng·h/mL
Cc1cn2cc(-c3cc4ccc(N5CCN(C)CC5)cc4oc3=O)nc2cn1 |  | 69 nM | fraction unbound [9]: 0.03; efflux ratio [10]: 0.74; Papp [11]: 2.7 ×10⁻⁶ cm/s; AUC(0-t) at 6 h [5]: < 10 ng·h/mL
Cc1cc2cc(-c3cc4ccc(N5CCNCC5)cc4oc3=O)oc2c(C)n1 | 4 nM | 16 nM | 
COc1ccc(-c2cc3ccc(N4CCNCC4)cc3oc2=O)cc1 | 2000 nM | > 10000 nM | fold change (FC) (Homo sapiens [3]): 1.1

SMILES | EC1.5 (Homo sapiens [1]) | EC1.5 (Homo sapiens [2]) | also measured
COc1ccc(-c2cc3ccc(N4CCNCC4)cc3oc2=O)cc1OC | 620 nM | > 10000 nM | fold change (FC) (Homo sapiens [3]): 1.3
Cc1cn2cc(-c3cc4ccc(N5CCN(C)CC5)cc4oc3=O)nc2c(C)n1 | 18 nM | 31 nM | fraction unbound [9]: 0.03; efflux ratio [10]: 1.1; Kp at 6 h [4]: 0.7; Papp [11]: 1.4 ×10⁻⁶ cm/s; AUC(0-t) at 6 h [5]: 530 ng·h/mL
Cc1cn2cc(-c3cc4ccc(C5CCN(C)CC5)cc4oc3=O)nc2c(C)n1 | 11 nM | 50 nM | 
Cc1cn2nc(-c3cc(=O)n4cc(N5CCN(C)CC5)ccc4n3)cc2cn1 |  | 300 nM | AUC(0-t) at 6 h [5]: < 10 ng·h/mL
O=c1oc2cc(N3CCNCC3)ccc2cc1-c1ccccc1 | > 32000 nM | > 10000 nM | fold change (FC) (Homo sapiens [3]): 1
CN(C)c1ccc2cc(-c3nc4ccccc4o3)c(=O)oc2c1 | 22000 nM |  | fold change (FC) (Homo sapiens [6]): 1.2; EC1.5 (Homo sapiens [7]): > 32 µM; fold change (FC) (Homo sapiens [8]): 1.5
COc1ccc(-c2nc3ccc(N4CCNCC4)cc3[nH]c2=O)cc1OC | 2200 nM | > 10000 nM | fold change (FC) (Homo sapiens [3]): 1.1
O=c1oc2cc(N3CCOCC3)ccc2cc1-c1nc2ccccc2o1 | > 32000 nM |  | fold change (FC) (Homo sapiens [6]): 1.1; EC1.5 (Homo sapiens [7]): > 32 µM; fold change (FC) (Homo sapiens [8]): 1
O=c1oc2cc(N3CCNCC3)ccc2cc1-c1nc2ccccc2s1 | 1000 nM | > 10000 nM | fold change (FC) (Homo sapiens [3]): 1
Cc1cn2cc(-c3cc4ccc(N5CCN6CCC[C@H]6C5)cc4oc3=O)nc2c(C)n1 | 21 nM | 66 nM | 
Cc1cn2nc(-c3cc(=O)n4cc(N5CCC(N(C)C)CC5)ccc4n3)cc2c(C)n1 | 20 nM | 130 nM | 
O=c1oc2cc(N3CCNCC3)ccc2cc1-c1nc2ccccc2o1 | 8700 nM | > 10000 nM | fold change (FC) (Homo sapiens [6]): 7; EC1.5 (Homo sapiens [7]): 10 µM; fold change (FC) (Homo sapiens [3]): 1; fold change (FC) (Homo sapiens [8]): 25
Cc1cn2cc(-c3cc4ccc(N5CCNCC5)cc4oc3=O)nc2cn1 | 2 nM | 5 nM | 
Cc1cn2cc(-c3cc4ccc(N5CCNCC5)cc4oc3=O)cc2c(C)n1 | 4 nM | 29 nM | 
Cc1cn2cc(-c3cc(=O)n4cc(N5CCNCC5)ccc4n3)nc2c(C)n1 | 180 nM | 430 nM | 
O=c1oc2cc(N3CCNCC3)ccc2cc1-c1cn2ccncc2n1 | 70 nM | 120 nM | 
Cc1cn2cc(-c3cc4ccc(N5CC[C@H]6CNC[C@H]65)cc4oc3=O)nc2c(C)n1 | 28 nM | 640 nM | 
COc1ccc(-c2cc(=O)n3cc(N4CCNCC4)ccc3c2)cc1OC | 920 nM | 2500 nM | fold change (FC) (Homo sapiens [3]): 1.6
Cc1cc2oc(-c3cc4ccc(N5CCNCC5)cc4oc3=O)cc2c(C)n1 | 1500 nM | > 10000 nM | 
Cc1cn2cc(-c3cc4ccc(N5CCN(C)CC5)cc4c(=O)o3)nc2cn1 |  | 120 nM | AUC(0-t) at 6 h [5]: < 10 ng·h/mL

SMILES | EC1.5 (Homo sapiens [1]) | EC1.5 (Homo sapiens [2]) | also measured
Cc1cn2cc(-c3cc(=O)n4cc(N5CCNCC5)ccc4n3)cc(C)c2n1 | 48 nM | 60 nM | 
CCc1nc(C)cn2cc(-c3cc4ccc(N5CCNCC5)cc4oc3=O)nc12 | 10 nM | 210 nM | 
O=c1oc2cc(N3CCNCC3)ccc2cc1-c1cn2ccccc2n1 | 380 nM | > 10000 nM | fold change (FC) (Homo sapiens [3]): 1.3
COc1ccc(-c2cc3ccc(N4CCNCC4)cn3c(=O)n2)cc1OC | > 10000 nM | > 10000 nM | fold change (FC) (Homo sapiens [3]): 1
COc1ccc(-c2cc3ccc(N4CCNCC4)cc3c(=O)o2)cc1OC | 80 nM | 290 nM | fold change (FC) (Homo sapiens [3]): 1.6
Cc1cn2nc(-c3cc(=O)n4cc(N5CCN6CCC[C@H]6C5)ccc4n3)cc2c(C)n1 | 120 nM | 150 nM | 
Cc1cn2cc(-c3cc4ccc(N5CCN[C@H](C)C5)cc4oc3=O)nc2c(C)n1 | 3 nM | 13 nM | 
Cc1cn2cc(-c3cc4ccc(N5CCNCC5)cc4oc3=O)ccc2n1 | 5 nM | 66 nM | 
Cc1cn2nc(-c3cc(=O)n4cc(N5CCN[C@H](C)C5)ccc4n3)cc2c(C)n1 | 11 nM | 71 nM | 
Cc1cn2cc(-c3cc4ccc(N5CCN(C(C)(C)C)CC5)cc4oc3=O)nc2c(C)n1 | 59 nM | > 10000 nM | 
Cc1cn2cc(-c3cc4ccc(N5CCN[C@@H](C(C)C)C5)cc4oc3=O)nc2c(C)n1 | 23 nM | 76 nM | 
Cc1cn2cc(-c3cc4ccc(N5CCN(CCF)[C@@H](C)C5)cc4oc3=O)nc2c(C)n1 | 37 nM | 450 nM | 
COc1ccc(-c2cc3ccc(N4CCNCC4)nc3oc2=O)cc1OC | 8800 nM | > 10000 nM | fold change (FC) (Homo sapiens [3]): 1
COc1ccc(-c2cn3ccc(N4CCNCC4)cc3nc2=O)cc1OC | > 10000 nM | > 10000 nM | fold change (FC) (Homo sapiens [3]): 1
Cc1cn2cc(-c3cc4ccc(N5C[C@H]6CNC[C@H]6C5)cc4oc3=O)nc2c(C)n1 | 1 nM | 13 nM | 
Cc1ccc2nc(-c3cc4ccc(N5CCNCC5)cc4oc3=O)cn2c1 | 140 nM | 160 nM | 
O=c1oc2cc(N3CCNCC3)ccc2cc1-c1nc2ccccc2[nH]1 | 430 nM | > 10000 nM | fold change (FC) (Homo sapiens [3]): 1.2
Cc1cn2nc(-c3cc(=O)n4cc(N5CCN[C@@H](C)C5)ccc4n3)cc2c(C)n1 | 19 nM | 160 nM | 
Cc1cn2cc(-c3cc4ccc(N5CCN[C@@H](C)C5)cc4oc3=O)nc2c(C)n1 | 1 nM | 5 nM | 
